The text below walks through data of ChEMBL document CHEMBL1914356, “Maslinic acid derivatives induce significant apoptosis in b16f10 murine melanoma cells” (2011).

Molecules are shown by their SMILES. Active and inactive are the calls of the source. No cut-off for these calls is given here. Where only a bound is given, the exact number is not on record here.

The test system of experiment [1] is B16-F10. Put plainly: Induction of apoptosis in mouse B16F10 cells assessed as total apoptosis at 20 uM after 24 hrs using annexin V-FITC/propidium iodide staining by flow cytometry. In kind it is functional. Summed up: (§1)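 B16-F10 cells in DMEM/10% FBS were plated at 300,000 cells/well, then treated 24 h later, in duplicate, in DMSO at […] for 24 or 48 h. Vehicle and medium controls were included. Annexin V-FITC/PI staining ran 15 min at room temperature in the dark. Total apoptosis (early + late) was read by flow cytometry as mean ± SD from two independent experiments.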

For experiment [2], the system named is B16-F10. Put plainly: Induction of apoptosis in mouse B16F10 cells assessed as necrotic cells at 30 uM after 24 hrs using annexin V-FITC/propidium iodide staining by flow cytometry. Type of experiment: functional. Summed up:
(§2)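 B16-F10 cells grown in DMEM with 4 mM L-glutamine, 1 mM pyruvate, 4.5 g/L glucose and 10% FBS. 300,000 cells/well were plated, then treated in DMSO after 24 h. Vehicle and medium-alone controls were included. Cells were detached with EDTA-trypsin, PBS-washed and set at 1 × 10^6 cells/mL in binding buffer. Annexin V-FITC/PI staining ran 15 min at room temperature in the dark, followed by flow cytometry within 1 h.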

Experiment [3] concerns B16-F10. Put plainly: Induction of apoptosis in mouse B16F10 cells assessed as total apoptosis at 1 to 10 uM after 24 hrs using annexin V-FITC/propidium iodide staining by flow cytometry. Type of experiment: functional, cell-based. Summed up: (§3)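 B16-F10 cells grown in DMEM with 4 mM L-glutamine, 1.5 g/L bicarbonate, 1 mM pyruvate, 4.5 g/L glucose, 10% FBS. Seeded at 300,000 cells/well in 6-well dishes, treated 24 h later with compound in DMSO. Vehicle and medium-only controls. Detached with EDTA-trypsin, PBS-washed, stained with annexin V-FITC and PI 15 min at room temperature in dark. Total apoptosis = early + late. Mean ± SD, two independent experiments.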

In experiment [4] the test system is B16-F10. Nature of the experiment: Induction of apoptosis in mouse B16F10 cells assessed as total apoptosis at 20 uM after 48 hrs using annexin V-FITC/propidium iodide staining by flow cytometry. In kind it is functional, cell-based. Summed up: as §1
In general terms: A flow cytometer gives signals particle by particle.

The test system of experiment [5] is B16-F10. Nature of the experiment: Induction of apoptosis in mouse B16F10 cells assessed as total apoptosis at 1 to 10 uM after 48 hrs using annexin V-FITC/propidium iodide staining by flow cytometry. Type of experiment: functional, cell-based. Summed up: as §3
The subject of experiment [6] is B16-F10. Nature of the experiment: Induction of apoptosis in mouse B16F10 cells assessed as early/late apoptotic cells at 30 uM after 24 hrs using annexin V-FITC/propidium iodide staining by flow cytometry. In kind it is functional. Summed up:
as §2

Experiment [7] relates to B16-F10. Nature of the experiment: Induction of apoptosis in mouse B16F10 cells assessed as total apoptosis at 1 uM after 24 hrs using annexin V-FITC/propidium iodide staining by flow cytometry. Type of experiment: functional. Summed up: as §3

Regarding `CC1(C)CC[C@]2(C(=O)OCc3ccccc3)CC[C@]3(C)C(=CC[C@@H]4[C@@]5(C)C[C@@H](O)[C@H](O)C(C)(C)[C@@H]5CC[C@]43C)[C@@H]2C1` [BENZYL MASLINATE], the Activity with B16-F10 [1] is > 70%; with B16-F10 [2] it was <10%; with B16-F10 [6] it was 80%; in the experiment with B16-F10 [7] it was 87.5%. For the same molecule, the result in the experiment with B16-F10 [3] and in the experiment with B16-F10 [4] was Active. Besides, the outcome in the experiment on B16-F10 [5] was inactive.
`CC1(C)CC[C@]2(C#N)CC[C@]3(C)C(=CC[C@@H]4[C@@]5(C)C[C@@H](O)[C@H](O)C(C)(C)[C@@H]5CC[C@]43C)[C@@H]2C1`: the Activity in the experiment with B16-F10 [1] is 70%; with B16-F10 [2], <10%; in the experiment with B16-F10 [6], 80%; in the experiment on B16-F10 [7], 78.75%. Besides, the result in the experiment with B16-F10 [3] and in the experiment on B16-F10 [4] was Active. Also, in the experiment with B16-F10 [5], the outcome was inactive.
On to `CC1(C)CC[C@]2(C(=O)[O-])CC[C@]3(C)C(=CC[C@@H]4[C@@]5(C)C[C@@H](O)[C@H](O)C(C)(C)[C@@H]5CC[C@]43C)[C@@H]2C1.[Na+]` [SODIUM MASLINATE], for which the Activity in the experiment with B16-F10 [1] is given as 70%; in the experiment on B16-F10 [2], <10%; with B16-F10 [6], 80%; in the experiment with B16-F10 [7], 56.67%.
With `CC(=O)O[C@@H]1C[C@]2(C)[C@H]3CC=C4[C@@H]5CC(C)(C)CC[C@]5(C#N)CC[C@@]4(C)[C@]3(C)CC[C@H]2C(C)(C)[C@H]1OC(C)=O`, the Activity in the experiment with B16-F10 [1] is 70%; in the experiment on B16-F10 [2], <10%; in the experiment with B16-F10 [6], 80%; in the experiment on B16-F10 [7] it was 68.62%. The result in the experiment with B16-F10 [3] and in the experiment on B16-F10 [4] was Active. Also, the result in the experiment with B16-F10 [5] was inactive.
